Assay results as given in ChEMBL document CHEMBL1157562, “Piperazinyl glutamate pyridines as potent orally bioavailable P2Y12 antagonists for inhibition of platelet aggregation” (J Med Chem, 2010).

Legend:
P2Y purinoceptor 12 = P2Y purinoceptor 12 (Homo sapiens, UniProt Q9H244); assay: Displacement of [33P]ADP from human recombinant P2Y12 receptor expressed in CHO cells; assay type: cell-based
How it was run: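 Washed membranes from CHO cells expressing synthetic human P2Y12, incubated 1 h at room temperature with 0.2 nM 33P-MeSADP in 50 mM Tris/100 mM NaCl/1 mM EDTA. Compound was tested as a 7-point 3-fold series in triplicate. Nonspecific binding was defined with 300 nM 2-MeSADP, followed by filtration.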

[1] = Antiplatelet aggregation activity against adenosine diphosphate-induced human platelet rich plasma assessed as inhibition of platelet aggregation by turbidimetric method; assay type: functional
How it was run: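 Human PRP, prepared by two-step centrifugation and adjusted to 330 000 platelets/μL with PPP. Compound was preincubated 5 min at 37 °C in 0.5% DMSO, then 20 μM ADP was added. OD626 was read kinetically for 15 min at 37 °C with mixing between reads.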

Platelet = assay: Relative potency, ratio of IC50 for drug to IC50 for AZD-6140 for platelet aggregation in human platelet rich plasma; assay type: functional
[2] = Clearance in Sprague-Dawley rat at 2 mg/kg, iv and 5 mg/kg, po; assay type: ADME, organism-based; settings: in vivo
How it was run: (§1)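 Rats received 2 mg/kg iv infusion or 5 mg/kg po, in 50% PEG400/40% PBS/10% ethanol.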

[3] = Volume of distribution at steady state in Sprague-Dawley rat at 2 mg/kg, iv and 5 mg/kg, po; assay type: ADME, organism-based; settings: in vivo, read-out: Vdss; how it was run: as §1
[4] = Half life in Sprague-Dawley rat at 2 mg/kg, iv and 5 mg/kg, po; assay type: ADME, organism-based; settings: in vivo; how it was run: as §1
[5] = Apparent permeability across human Caco-2 cells; assay type: ADME, cell-based
Rattus norvegicus [6] = species on record: Rattus norvegicus; settings: in vivo, po, 5 mg/kg
in vivo = settings: Sprague-Dawley, rat, po, 5 mg/kg
[7] = Solubility of the compound; assay type: physicochemical
[8] = Chemical stability of the compound; assay type: physicochemical
[9] = Antiplatelet aggregation activity against adenosine diphosphate-induced human platelet rich plasma assessed as inhibition of platelet aggregation by chronolog PRP aggregometry assay; settings: read-out: IC50(app)
Rattus norvegicus [10] = species on record: Rattus norvegicus; assay: Antithrombotic activity in rat venous thrombus model assessed as inhibition of injury-induced thrombosis; assay type: functional, organism-based
How it was run: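 Rats given test compound orally; thrombosis induced by vascular injury with ferric chloride; thrombus formation was scored as the read-out.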

Rattus norvegicus [11] = species on record: Rattus norvegicus; assay: Toxicity in rat assessed as adverse effects; assay type: organism-based; settings: in vivo
Canis familiaris = species on record: Canis familiaris; assay: Toxicity in dog assessed as adverse effects; assay type: organism-based, Canis lupus familiaris; settings: in vivo

Sequence of P2Y purinoceptor 12 (Q9H244 whole entry): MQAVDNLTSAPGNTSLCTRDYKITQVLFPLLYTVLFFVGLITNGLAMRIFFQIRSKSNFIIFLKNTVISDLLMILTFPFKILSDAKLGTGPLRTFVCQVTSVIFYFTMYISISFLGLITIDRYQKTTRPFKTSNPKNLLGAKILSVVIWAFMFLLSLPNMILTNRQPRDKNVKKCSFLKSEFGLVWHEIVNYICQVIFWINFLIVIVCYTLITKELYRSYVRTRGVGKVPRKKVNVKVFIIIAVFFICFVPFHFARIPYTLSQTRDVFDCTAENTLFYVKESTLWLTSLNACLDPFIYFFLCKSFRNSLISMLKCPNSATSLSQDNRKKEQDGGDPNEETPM

| Compound | Ki (P2Y purinoceptor 12) [nM] | IC50 ([1]; Homo sapiens, Platelet, Plasma) [nM] | clearance [2] [mL/min/kg] | Vd [3] [L/kg] | half-life [4] [min] | Papp [5] [×10⁻⁶ cm/s] | F (Rattus norvegicus [6]) [%] | bioavailability (in vivo) [%] | IC50 ([1]; platelet) [nM] | solubility [7] | Stability [8] | IC50 [9] [nM] | Ratio IC50 (Platelet) | inhibition (Rattus norvegicus [10]) | Activity (Rattus norvegicus [11]) | Activity (Canis familiaris) |
| --- | --- | --- | --- | --- | --- | --- | --- | --- | --- | --- | --- | --- | --- | --- | --- | --- |
| CCCCCOC(=O)N1CCN(C(=O)[C@H](CCC(=O)O)NC(=O)c2cc(N3CCC(N(C)C)CC3)cc(-c3ccccc3)n2)CC1 | 22 | 1800 | 81 | 2.3 | 18 | – | – | – | – | – | – | – | 2.1 | – | – | – |
| CCOC(=O)N1CCN(C(=O)[C@H](CCC(=O)O)NC(=O)c2cc(N3CCOCC3)cc(-c3ccccc3)n2)CC1 | 39 | 25000 | 58 | 3.4 | 42 | – | – | – | – | – | – | – | 22 | – | – | – |
| CCCCCOC(=O)N1CCN(C(=O)[C@H](CCC(=O)O)NC(=O)c2cc(OC(=O)N3CCOCC3)cc(-c3ccccc3)n2)CC1 | 4.8 | 1700 | 220 | 31 | 96 | – | – | – | – | – | – | – | 0.99 | – | – | – |
| CCCCCOC(=O)N1CCN(C(=O)[C@H](CCC(=O)O)NC(=O)c2cc(CCCN(C)C)cc(-c3ccccc3)n2)CC1 | 1 | 1300 | 38 | 3.2 | 60 | – | – | – | – | – | – | – | 1.3 | – | – | – |
| CCCCCOC(=O)N1CCN(C(=O)[C@H](CCC(=O)O)NC(=O)c2cc(OC(=O)N(C)CC3CCOCC3)cc(-c3ccccc3)n2)CC1 | 45 | 470 | 109 | 8.6 | 78 | – | – | – | – | – | – | – | 0.82 | – | – | – |
| CCCCCOC(=O)N1CCN(C(=O)[C@H](CCC(=O)O)NC(=O)c2cc(N3CCC(CN(C)C)CC3)cc(-c3ccccc3)n2)CC1 | – | – | 92 | 2.1 | 18 | – | – | – | – | – | – | – | 1.3 | – | – | – |
| CCCCCOC(=O)N1CCN(C(=O)[C@H](CCC(=O)O)NC(=O)c2cc(C(=O)N3CCOCC3)cc(-c3ccccc3)n2)CC1 | 4.4 | 710 | 51 | 1.1 | 14.4 | – | – | – | – | – | – | – | 1 | – | – | – |
| CCCCCOC(=O)N1CCN(C(=O)[C@H](CCC(=O)O)NC(=O)c2cc(OC3CCN(CCOC)CC3)cc(-c3ccccc3)n2)CC1 | 9.9 | 1700 | 94 | 5.2 | 38.4 | – | – | – | – | – | – | – | 1.7 | – | – | – |
| CCOC(=O)N1CCN(C(=O)[C@H](CCC(=O)O)NC(=O)c2cccc(-c3ccccc3)n2)CC1 | 209 | 71000 | 98 | 15.5 | 108 | – | – | 34 | – | – | – | – | – | – | – | – |
| CCCCCOC(=O)N1CCN(C(=O)[C@H](CCC(=O)O)NC(=O)c2cc(OCC3CCN(C(C)C)CC3)cc(-c3ccccc3)n2)CC1 | 5.5 | 380 | 63 | 3.4 | 36 | – | – | – | – | – | – | – | 0.5 | – | – | – |
| CCCNc1cc(C(=O)N[C@@H](CCC(=O)O)C(=O)N2CCN(C(=O)OCC)CC2)nc(-c2ccccc2)c1 | – | 28000 | 85 | 3.8 | 30 | – | – | 80 | – | – | – | – | 28 | – | – | – |
| CCCCCOC(=O)N1CCN(C(=O)[C@H](CCC(=O)O)NC(=O)c2cc(NCCO)cc(-c3ccccc3)n2)CC1 | 5.7 | 3800 | 103 | 3.9 | 24 | – | – | 8 | – | – | – | – | 3.2 | – | – | – |
| CCCCCOC(=O)N1CCN(C(=O)[C@H](CCC(=O)O)NC(=O)c2cc(OC3CCN(C(C)=O)CC3)cc(-c3ccccc3)n2)CC1 | 3.6 | 1800 | 36 | 0.58 | 12 | – | – | – | – | – | – | – | 1.8 | – | – | – |
| CCOC(=O)N1CCN(C(=O)[C@H](CCC(=O)O)NC(=O)c2cc(N3CCCCC3)cc(-c3ccccc3)n2)CC1 | 112 | 29000 | 34 | 1.3 | 24 | – | – | – | – | – | – | – | 34 | – | – | – |

The next lines start with results.

| Ki (P2Y purinoceptor 12) [nM] | IC50 ([1]; Homo sapiens, Platelet, Plasma) [nM] | clearance [2] [mL/min/kg] | Vd [3] [L/kg] | half-life [4] [min] | Papp [5] [×10⁻⁶ cm/s] | F (Rattus norvegicus [6]) [%] | bioavailability (in vivo) [%] | IC50 ([1]; platelet) [nM] | solubility [7] | Stability [8] | IC50 [9] [nM] | Compound | Ratio IC50 (Platelet) | inhibition (Rattus norvegicus [10]) | Activity (Rattus norvegicus [11]) | Activity (Canis familiaris) |
| --- | --- | --- | --- | --- | --- | --- | --- | --- | --- | --- | --- | --- | --- | --- | --- | --- |
| 22 | 1100 | 96 | 9.2 | 66 | – | – | – | – | – | – | – | CCCCCOC(=O)N1CCN(C(=O)[C@H](CCC(=O)O)NC(=O)c2cc(CCCN(CC)CC)cc(-c3ccccc3)n2)CC1 | 1.6 | – | – | – |
| 12 | 1000 | 112 | 5.6 | 36 | – | – | – | – | – | – | – | CCCCCOC(=O)N1CCN(C(=O)[C@H](CCC(=O)O)NC(=O)c2cc(CCCNCC(C)C)cc(-c3ccccc3)n2)CC1 | 1.5 | – | – | – |
| – | 4500 | – | – | – | 1.1 | – | – | – | – | – | – | CCCCOC(=O)N1CCN(C(=O)[C@H](CCC(=O)O)NC(=O)c2cc(OCCOC)cc(-c3ccccc3)n2)CC1 | 2.9 | – | – | – |
| 7.7 | 1800 | 46 | 2.3 | 36 | – | – | – | – | – | – | – | CCCCCOC(=O)N1CCN(C(=O)[C@H](CCC(=O)O)NC(=O)c2cc(OC(=O)N3CCCC3)cc(-c3ccccc3)n2)CC1 | 1 | – | – | – |
| 4.5 | 820 | 62 | 1.3 | 12 | – | – | – | – | – | – | – | CCCCCOC(=O)N1CCN(C(=O)[C@H](CCC(=O)O)NC(=O)c2cc(OCC3CCNCC3)cc(-c3ccccc3)n2)CC1 | 0.82 | – | – | – |
| – | 4300 | 46 | 2.3 | 36 | – | 183 | – | – | – | – | – | CCCCCOC(=O)N1CCN(C(=O)[C@H](CCC(=O)O)NC(=O)c2cc(OCCOC)cc(-c3ccccc3)n2)CC1 | 3.2 | – | – | – |
| 5.3 | 330 | 130 | 6.9 | 36 | – | – | – | – | – | – | – | CCCCCOC(=O)N1CCN(C(=O)[C@H](CCC(=O)O)NC(=O)c2cc(OCC3CCN(C)CC3)cc(-c3ccccc3)n2)CC1 | 0.62 | – | – | – |
| 9 | 1200 | 52 | 7.3 | 96 | – | – | – | – | – | – | – | CCCCCOC(=O)N1CCN(C(=O)[C@H](CCC(=O)O)NC(=O)c2cc(N3CCC(N4CCCC4)CC3)cc(-c3ccccc3)n2)CC1 | 0.57 | – | – | – |
| 17 | 1100 | 32 | 0.38 | 6 | – | – | – | – | – | – | – | CCCCCOC(=O)N1CCN(C(=O)[C@H](CCC(=O)O)NC(=O)c2cc(N3CCC(N)CC3)cc(-c3ccccc3)n2)CC1 | 1.2 | – | – | – |
| 3.2 | 460 | 54 | 1.2 | 15 | – | – | – | – | – | – | – | CCCCCOC(=O)N1CCN(C(=O)[C@H](CCC(=O)O)NC(=O)c2cc(C(=O)N3CCC(OC)CC3)cc(-c3ccccc3)n2)CC1 | 0.99 | – | – | – |
| 5.4 | 580 | 37 | 0.77 | 12 | – | – | – | – | – | – | – | CCCCCOC(=O)N1CCN(C(=O)[C@H](CCC(=O)O)NC(=O)c2cc(C(=O)N3CCC(N(C)C)CC3)cc(-c3ccccc3)n2)CC1 | 1 | – | – | – |
| 11 | 10000 | 675 | 29 | 30 | – | – | 66 | – | – | – | – | CCCCCOC(=O)N1CCN(C(=O)[C@H](CCC(=O)O)NC(=O)c2cc(O)cc(-c3ccccc3)n2)CC1 | 7.2 | – | – | – |
| – | – | – | – | – | – | – | – | 3900 | Soluble | Stable | 1800 | CCCCCOC(=O)N1CCN(C(=O)[C@H](CCC(=O)O)NC(=O)c2cc(N3CCC(COC)CC3)cc(-c3ccccc3)n2)CC1 | – | Dose-dependent effect | Non-toxic | Non-toxic |
| 9.4 | 2400 | 150 | 6.9 | 30 | – | – | 1 | – | – | – | – | CCCCCCOC(=O)N1CCN(C(=O)[C@H](CCC(=O)O)NC(=O)c2cc(OC3CCNCC3)cc(-c3ccccc3)n2)CC1 | 1.8 | – | – | – |
| 5.3 | 550 | 141 | 10.9 | 53.4 | – | – | – | – | – | – | – | CCCCCOC(=O)N1CCN(C(=O)[C@H](CCC(=O)O)NC(=O)c2cc(OCC3CCN(CCOC)CC3)cc(-c3ccccc3)n2)CC1 | 0.73 | – | – | – |
| 60 | 34000 | 109 | 3.9 | 24 | – | – | 72 | – | – | – | – | CCCCOc1cc(C(=O)N[C@@H](CCC(=O)O)C(=O)N2CCN(C(=O)OCC)CC2)nc(-c2ccccc2)c1 | 32 | – | – | – |
| 140 | 6000 | 94 | 13.6 | 12 | – | – | 33 | – | – | – | – | CCOC(=O)N1CCN(C(=O)[C@H](CCC(=O)O)NC(=O)c2cc(OCCOC)cc(-c3ccccc3)n2)CC1 | 8 | – | – | – |
